Test results taken from ChEMBL document CHEMBL2406994, “Novel triple reuptake inhibitors with low risk of CAD associated liabilities: design, synthesis and biological activities of 4-[(1S)-1-(3,4-dichlorophenyl)-2-methoxyethyl]piperidine and related compounds” (Bioorg Med Chem, 2013).
Activity calls are given as the source filed them. No cut-off for these calls is given here.

What was measured:
Mus musculus [1] = assay: Antidepressant activity in ICR mouse assessed as DA level at 10 mg/kg, po after 120 mins by microdialysis relative to control; assay type: functional
In short: (§1)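 Male 6-week-old ICR mice; probe implanted stereotaxically into medial prefrontal cortex under pentobarbital, 1 day recovery. Perfusion with Ringer at 2 µL/min; after ≥120 min stabilisation, dialysate collected every 20 min. Baseline from mean of three stable samples. Drug in water given orally at 10 mL/kg; collection continued 120 min. 5-HT, NE and DA measured by HPLC with electrochemical detection.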

Mus musculus [2] = assay: Antidepressant activity in ICR mouse assessed as NE level at 10 mg/kg, po after 120 mins by microdialysis relative to control; assay type: functional; in short: as §1
Mus musculus [3] = assay: Antidepressant activity in ICR mouse assessed as 5-HT level at 10 mg/kg, po after 120 mins by microdialysis relative to control; assay type: functional; in short: as §1
Mus musculus [4] = assay: Ex vivo receptor occupancy of DAT in po dosed ICR mouse after 1 hr in presence of [3H]-WIN35428; assay type: functional, organism-based
In short: (§2)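 Oral dosing in mice; 1 h later, frontal cortex and striatum dissected. Unwashed homogenate incubated with [³H]-citalopram (25 nM, SERT), [³H]-nisoxetine (25 nM, NET) or [³H]-WIN35428 (50 nM, DAT). Occupancy taken as percent inhibition of specific binding.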

Mus musculus [5] = assay: Ex vivo receptor occupancy of NET in po dosed ICR mouse after 1 hr in presence of [3H]-nisoxetine; assay type: functional, organism-based; in short: as §2
Mus musculus [6] = assay: Ex vivo receptor occupancy of SERT in po dosed ICR mouse after 1 hr in presence of [3H]-citalopram; assay type: functional, organism-based; in short: as §2
Mus musculus [7] = assay: Antidepressant activity in ICR mouse assessed as reduction in immobility rate at 10 mg/kg, po after 60 mins by tail suspension test; assay type: functional, organism-based; design: dose 10 mg/kg
In short: (§3)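 Male 7-week-old ICR mice, n = 11/group. Drug or vehicle (distilled water) given orally at 10 mL/kg; test run 60 min later. Mice hung by the tail from a strain-gauge hook, and immobility scored from load variation over a 10 min test. Average immobility ratio (%) per group; significance by parametric Williams' test, P < .025.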

Mus musculus [8] = assay: Antidepressant activity in po dosed ICR mouse assessed as immobility rate after 60 mins by tail suspension test; assay type: functional, organism-based; in short: as §3
Mus musculus [9] = assay: Antidepressant activity in orally dosed ICR mouse after 60 mins by tail suspension test; assay type: functional; conditions: po, 1 h, read-out: MED; in short: as §3
hERG (KCNH2) = hERG (KCNH2) (Homo sapiens, UniProt Q12809); assay: Inhibition of human ERG channel at 10 uM by ionworks assay relative to control
In short: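 hERG current measured on IonWorks Quattro with test compound at 10 µM. Expressed as % inhibition.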

CYP2D6 = CYP2D6 (Homo sapiens, UniProt P10635); assay: Inhibition of CYP2D6 (unknown origin) assessed as 1'-hydroxybufuralol production at 10 uM after 20 mins by LC/MS/MS analysis relative to control; assay type: ADME; conditions: probe bufuralol (measured as 1'-hydroxybufuralol production)
In short: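 10 µmol/L bufuralol incubated with 2 nmol/L CYP2D6 from insect cells expressing the enzyme, with 10 µmol/L test compound, for 20 min at 37 °C. 1'-hydroxybufuralol quantified by LC/MS/MS. Expressed as % inhibition.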

[10] = target: Sodium-dependent dopamine transporter (Homo sapiens, UniProt Q01959); assay: Displacement of [3H]-dopamine from human DAT expressed in CHO cells by TopCounting analysis; assay type: cell-based
In short: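 CHO cells stably expressing human DAT, plated overnight at 3 × 10⁵ cells/mL in HEPES-buffered saline with 0.5% BSA. Compound added, then [³H]-dopamine (200 nM diluted stock) with cold dopamine. Uptake for 60 min, two PBS washes, scintillation counting. Activity relative to 100 µM nomifensine as 100%. IC50 and 95% CI from n = 2.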

[11] = target: Sodium-dependent noradrenaline transporter (Homo sapiens, UniProt P23975); assay: Displacement of [3H]-norepinephrine from human NET expressed in CHO cells by TopCounting analysis; assay type: cell-based
In short: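 CHO cells stably expressing human NET, plated overnight at 3 × 10⁵ cells/mL in HEPES-buffered saline with 0.5% BSA. Compound added, then [³H]-norepinephrine (200 nM diluted stock). Uptake stopped at 45 min with two PBS washes, then scintillation counting. IC50 and 95% CI from n = 2.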

[12] = target: Sodium-dependent serotonin transporter (Homo sapiens, UniProt P31645); assay: Displacement of [3H]-hydroxytryptamine from human SERT expressed in CHO cells by TopCounting analysis; assay type: cell-based
In short: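 CHO cells stably expressing human SERT, plated overnight at 3 × 10⁵ cells/mL in HEPES-buffered saline with 0.5% BSA. Compound added, then [³H]-5-HT (200 nM diluted stock). Uptake stopped at 20 min with two PBS washes, then scintillation counting. Activity relative to 10 µM paroxetine.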

CYP2D6, sequence (P10635 whole entry): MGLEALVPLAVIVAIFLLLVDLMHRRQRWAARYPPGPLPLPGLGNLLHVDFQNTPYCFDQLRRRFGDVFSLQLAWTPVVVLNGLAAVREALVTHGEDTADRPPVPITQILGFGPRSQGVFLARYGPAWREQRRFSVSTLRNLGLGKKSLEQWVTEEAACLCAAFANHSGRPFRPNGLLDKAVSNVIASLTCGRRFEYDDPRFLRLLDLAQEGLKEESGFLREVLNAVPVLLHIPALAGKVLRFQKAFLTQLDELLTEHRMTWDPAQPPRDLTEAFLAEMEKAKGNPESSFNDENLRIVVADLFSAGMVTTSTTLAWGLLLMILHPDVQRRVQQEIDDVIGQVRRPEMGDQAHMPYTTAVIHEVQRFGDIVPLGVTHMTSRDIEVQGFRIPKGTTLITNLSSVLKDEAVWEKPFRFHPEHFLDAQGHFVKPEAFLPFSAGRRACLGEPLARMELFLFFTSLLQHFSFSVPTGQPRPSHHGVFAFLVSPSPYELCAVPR
Sodium-dependent noradrenaline transporter, sequence (P23975 whole entry): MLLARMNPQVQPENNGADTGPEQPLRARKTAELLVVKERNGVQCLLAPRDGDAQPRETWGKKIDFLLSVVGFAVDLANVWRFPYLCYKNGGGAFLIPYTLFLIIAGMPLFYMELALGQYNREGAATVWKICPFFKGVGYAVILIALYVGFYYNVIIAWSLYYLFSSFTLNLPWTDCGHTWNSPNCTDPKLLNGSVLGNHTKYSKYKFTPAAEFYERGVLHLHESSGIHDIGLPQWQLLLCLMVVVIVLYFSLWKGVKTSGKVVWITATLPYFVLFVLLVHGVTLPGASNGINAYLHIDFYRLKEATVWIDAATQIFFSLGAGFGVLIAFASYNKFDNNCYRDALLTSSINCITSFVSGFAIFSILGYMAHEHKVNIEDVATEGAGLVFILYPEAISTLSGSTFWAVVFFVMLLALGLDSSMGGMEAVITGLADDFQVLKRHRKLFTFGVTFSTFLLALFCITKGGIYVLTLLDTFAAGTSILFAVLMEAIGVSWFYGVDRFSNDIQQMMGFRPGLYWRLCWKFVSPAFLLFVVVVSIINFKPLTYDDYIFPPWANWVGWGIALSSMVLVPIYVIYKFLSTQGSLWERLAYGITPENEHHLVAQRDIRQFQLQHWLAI
Sodium-dependent dopamine transporter, sequence (Q01959 whole entry): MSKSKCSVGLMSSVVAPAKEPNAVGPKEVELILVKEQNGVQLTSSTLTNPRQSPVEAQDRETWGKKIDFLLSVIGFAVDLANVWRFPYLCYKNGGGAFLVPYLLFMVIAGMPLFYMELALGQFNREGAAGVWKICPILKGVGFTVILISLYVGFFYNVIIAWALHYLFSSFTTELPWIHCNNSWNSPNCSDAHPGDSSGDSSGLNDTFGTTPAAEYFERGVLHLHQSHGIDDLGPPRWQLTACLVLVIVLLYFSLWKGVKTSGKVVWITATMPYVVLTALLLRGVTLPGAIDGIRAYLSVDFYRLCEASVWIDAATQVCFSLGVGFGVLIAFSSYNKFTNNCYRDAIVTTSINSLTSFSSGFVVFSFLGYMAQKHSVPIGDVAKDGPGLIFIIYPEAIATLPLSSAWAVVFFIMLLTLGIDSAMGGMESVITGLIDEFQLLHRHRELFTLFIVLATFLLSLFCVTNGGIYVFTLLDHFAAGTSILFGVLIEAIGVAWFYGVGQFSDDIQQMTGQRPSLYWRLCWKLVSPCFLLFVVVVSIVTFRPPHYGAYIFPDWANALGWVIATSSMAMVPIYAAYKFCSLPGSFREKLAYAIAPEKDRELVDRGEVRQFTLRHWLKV
hERG (KCNH2), sequence (Q12809 whole entry): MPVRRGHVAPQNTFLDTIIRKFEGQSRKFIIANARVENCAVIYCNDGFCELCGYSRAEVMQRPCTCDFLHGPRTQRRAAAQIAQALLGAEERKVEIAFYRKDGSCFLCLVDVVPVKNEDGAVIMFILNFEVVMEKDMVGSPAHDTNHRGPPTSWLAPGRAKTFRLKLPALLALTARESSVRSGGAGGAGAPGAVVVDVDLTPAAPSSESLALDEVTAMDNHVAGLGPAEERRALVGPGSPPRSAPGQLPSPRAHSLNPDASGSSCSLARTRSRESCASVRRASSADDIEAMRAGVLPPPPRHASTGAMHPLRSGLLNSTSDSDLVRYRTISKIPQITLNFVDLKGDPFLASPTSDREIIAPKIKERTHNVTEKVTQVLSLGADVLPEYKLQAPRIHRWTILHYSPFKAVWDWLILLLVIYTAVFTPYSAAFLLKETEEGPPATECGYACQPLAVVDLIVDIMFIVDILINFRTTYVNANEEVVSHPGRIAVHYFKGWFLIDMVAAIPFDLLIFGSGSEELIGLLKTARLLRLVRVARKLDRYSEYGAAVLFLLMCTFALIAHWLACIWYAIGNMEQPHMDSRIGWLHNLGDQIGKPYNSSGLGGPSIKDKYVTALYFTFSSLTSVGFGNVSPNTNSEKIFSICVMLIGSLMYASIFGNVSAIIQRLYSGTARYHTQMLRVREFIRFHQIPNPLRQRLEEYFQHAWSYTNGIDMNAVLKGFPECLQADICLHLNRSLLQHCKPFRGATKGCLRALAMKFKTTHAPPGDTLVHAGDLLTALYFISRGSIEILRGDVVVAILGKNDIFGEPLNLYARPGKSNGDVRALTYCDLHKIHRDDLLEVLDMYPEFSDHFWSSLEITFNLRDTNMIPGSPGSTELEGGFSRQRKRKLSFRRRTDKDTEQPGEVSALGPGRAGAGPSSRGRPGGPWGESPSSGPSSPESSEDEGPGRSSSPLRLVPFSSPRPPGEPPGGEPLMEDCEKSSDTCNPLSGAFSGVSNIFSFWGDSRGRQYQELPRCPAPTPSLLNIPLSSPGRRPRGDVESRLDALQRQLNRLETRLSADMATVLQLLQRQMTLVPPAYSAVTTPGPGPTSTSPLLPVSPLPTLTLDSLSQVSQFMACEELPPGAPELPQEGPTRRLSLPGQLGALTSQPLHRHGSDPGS
Sodium-dependent serotonin transporter, sequence (P31645 whole entry): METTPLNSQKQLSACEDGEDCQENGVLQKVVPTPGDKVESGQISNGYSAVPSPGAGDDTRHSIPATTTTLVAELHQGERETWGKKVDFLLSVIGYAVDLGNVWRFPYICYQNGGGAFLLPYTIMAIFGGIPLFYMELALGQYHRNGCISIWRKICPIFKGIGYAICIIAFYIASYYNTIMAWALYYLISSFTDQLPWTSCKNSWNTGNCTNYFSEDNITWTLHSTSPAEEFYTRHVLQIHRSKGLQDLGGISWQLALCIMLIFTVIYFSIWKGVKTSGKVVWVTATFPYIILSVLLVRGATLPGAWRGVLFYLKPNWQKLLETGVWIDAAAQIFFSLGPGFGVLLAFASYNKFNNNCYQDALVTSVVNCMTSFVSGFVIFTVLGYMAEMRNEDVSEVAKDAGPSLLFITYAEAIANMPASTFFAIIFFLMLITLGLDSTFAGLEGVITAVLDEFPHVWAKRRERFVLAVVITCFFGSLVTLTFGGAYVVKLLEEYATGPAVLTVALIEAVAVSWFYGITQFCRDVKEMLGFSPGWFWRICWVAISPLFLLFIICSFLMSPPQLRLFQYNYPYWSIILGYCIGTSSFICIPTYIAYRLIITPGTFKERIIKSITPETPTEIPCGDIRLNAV

Row | Structure (SMILES) | Activity (Mus musculus [1]) [%] | Activity (Mus musculus [2]) [%] | Activity (Mus musculus [3]) [%] | Activity (Mus musculus [4]) | Activity (Mus musculus [5]) | Activity (Mus musculus [6]) | Activity (Mus musculus [7]) | Activity (Mus musculus [8]) | minimal effective dose (Mus musculus [9]) [mg/kg] | inhibition at 10 µM (hERG (KCNH2)) [%] | inhibition at 20 min, 10 µM (CYP2D6) [%] | IC50 [10] [nM] | IC50 [11] [nM] | IC50 [12] [nM]
1 | COC[C@H](c1ccc(Cl)c(Cl)c1)C1CCNCC1.Cl | 270 | 400 | 180 | Dose-dependent effect | Dose-dependent effect | Dose-dependent effect | Active | Dose-dependent effect | 10 | 48 | 14 | 180 | 15 | 130
2 | COC[C@@H](c1ccc(Cl)c(Cl)c1)C1CCNCC1.Cl | – | – | – | – | – | – | – | – | 10 | 46 | 13 | 470 | 21 | 5.7
3 | CSCC(c1ccc(Cl)c(Cl)c1)C1CCNCC1.Cl (racemic) | – | – | – | – | – | – | – | – | 30 | 73 | 32 | 79 | 9.3 | 9.1
4 | CCSCC(c1ccc(Cl)c(Cl)c1)C1CCNCC1 (racemic) | – | – | – | – | – | – | – | – | – | 94 | 55 | 72 | 8.7 | 9.2
5 | CS(=O)(=O)CC(c1ccc(Cl)c(Cl)c1)C1CCNCC1 (racemic) | – | – | – | – | – | – | – | – | – | 9 | 3.9 | 2200 | 200 | 340
6 | COC(=O)C(c1ccc(Cl)c(Cl)c1)C1CCNCC1 (racemic) | – | – | – | – | – | – | – | – | – | 56 | 13 | 220 | 18 | 5.2
7 | CCOC(=O)C(c1ccc(Cl)c(Cl)c1)C1CCNCC1 (racemic) | – | – | – | – | – | – | – | – | – | 110 | 38 | 97 | 12 | 9.3
8 | CC(=O)C(c1ccc(Cl)c(Cl)c1)C1CCNCC1.Cl (racemic) | – | – | – | – | – | – | – | – | 30 | 40 | 11 | 180 | 44 | 21
9 | CCC(=O)C(c1ccc(Cl)c(Cl)c1)C1CCNCC1 (racemic) | – | – | – | – | – | – | – | – | – | 51 | 6.1 | 100 | 28 | 18
10 | CCCC(=O)C(c1ccc(Cl)c(Cl)c1)C1CCNCC1 (racemic) | – | – | – | – | – | – | – | – | – | 72 | 20 | 26 | 22 | 37
11 | COCC(c1ccc2ccccc2c1)C1CCNCC1 (racemic) | – | – | – | – | – | – | – | – | – | 38 | 22 | 1100 | 36 | 2.1
12 | COCC(c1cccc(Cl)c1)C1CCNCC1 (racemic) | – | – | – | – | – | – | – | – | – | 23 | 2 | 2600 | 98 | 180
13 | COCC(c1ccc(Cl)cc1)C1CCNCC1 (racemic) | – | – | – | – | – | – | – | – | – | 22 | -2.8 | 1700 | 130 | 120
14 | COCC(c1ccc(F)c(Cl)c1)C1CCNCC1 (racemic) | – | – | – | – | – | – | – | – | – | 24 | -18 | 580 | 70 | 32
15 | CC(c1ccc(Cl)c(Cl)c1)C1CCNCC1.Cl (racemic) | – | – | – | – | – | – | – | – | 3 | 72 | 27 | 160 | 25 | 12
16 | OCC(c1ccc(Cl)c(Cl)c1)C1CCNCC1 (racemic) | – | – | – | – | – | – | – | – | – | 12 | -1.5 | 2400 | 110 | 79
17 | COCC(c1ccc(Cl)c(Cl)c1)C1CCNCC1.Cl (racemic) | – | – | – | – | – | – | – | – | 3 | 42 | 5.7 | 190 | 14 | 11
18 | CCOCC(c1ccc(Cl)c(Cl)c1)C1CCNCC1.Cl (racemic) | – | – | – | – | – | – | – | – | 3 | 89 | 44 | 170 | 28 | 16
